Laboratory results: the array DNA melting data of Ke et al. (doi:10.1101/2024.01.08.574731)

Columns and labels:
[1] = melting temperature; fluorescence melt of hairpins on a sequencing array, two-state fit, raised by 9.35 °C to match UV melts; conditions: sodium 0.088 M
Procedure, shortened: (§1)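 In 50 mM Na-HEPES pH 8.0 containing 25 mM NaCl, hairpins from the library on a sequenced MiSeq flow cell were imaged for Cy3 fluorescence at 2.5 °C steps up to 60 °C, with Cy3 and quencher oligos annealed. After normalisation to pre-quench Cy3 and to control constructs, two-state fits with bootstrapping gave melting temperature and folding enthalpy. Four replicates were combined by inverse-variance weighting, and fitted temperatures were shifted up by 9.35 °C to match UV melts.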

[2] = folding enthalpy; higher = less favourable; fluorescence melt of hairpins on a sequencing array, two-state fit; conditions: sodium 0.088 M
Procedure, shortened: as §1

Row | Sequence | Tm [1] [°C] | folding enthalpy [2] [kcal/mol]
1 | GGACTGGGAAACTAGTCC (((((.(....).))))) | 50.2 | -32.1
2 | GGGGTCGGAAACGGTCCC (((..((....))..))) | 49.4 | -37.3
3 | GATCGCCAAGCGATC ((((((...)))))) | 67.5 | -29.8
4 | GGGTGTGGAAACATGCCC (((..((....))..))) | 47.7 | -28.4
5 | GGCCGACCGAAAGGTGCC (((..(((....)))))) | 49.5 | -25.5
6 | GTGGCAGGAAACTACCAC ((((.((....)).)))) | 44.6 | -34.2
7 | GCTCACGAAAGTGTCAGC ((((((....)))..))) | 37.4 | -17.4
8 | GTAGGGGGAAACCCCCAC ((.((((....)))).)) | 43.5 | -12.6
9 | GGTTCACGAAAGTGACC (((.(((....)))))) | 59 | -15.5
10 | GGACATCGAAAGATTTCC (((.(((....))).))) | 39.6 | -32
11 | GACCAAGGAAACTTGATC ((.((((....)))).)) | 28.8 | -16.8
12 | GACGGCCGAAAGGCAGTC (((.(((....))).))) | 68.8 | -26.2
13 | GCCCGGCGAAAGCCGTGC ((.((((....)))).)) | 59.8 | -13.9
14 | GATCAACTTGTTGATC ((((((....)))))) | 60.5 | -51.7
15 | GTTTACGAAAGTAAAC ((((((....)))))) | 57.3 | -28.3
16 | GTACCTGGAAACAGATAC (((.(((....))).))) | 32.7 | -18.8
17 | GATCGTATCAACGATC ((((((....)))))) | 55 | -35.5
18 | GTGCATGGAAACATACAC (((.(((....))).))) | 39.3 | -35
19 | GAGCTGCGAAAGCACCTC (((.(((....))).))) | 39.7 | -17
20 | GCTCATGCGAAAGCAAGC (((..(((....)))))) | 35 | -10.8
21 | GTCGGCGAAAGCCTGAC ((((((....))).))) | 56.9 | -15.6
22 | GGCTAAGGAAACCTAGCC (((((.(....).))))) | 46.6 | -31.5
23 | GATCCTACTAAGGATC ((((((....)))))) | 52.5 | -35.1

Row | Sequence | Tm [1] [°C] | folding enthalpy [2] [kcal/mol]
24 | GCCTGGCGAAAGCGTGGC (((..((....))..))) | 58.9 | -24.3
25 | GCAATTGCGAAAGCATGC (((..(((....)))))) | 40.2 | -14.9
26 | GTTCCCGAAAGGGAGAAC ((((((....)))..))) | 38 | -10.3
27 | GCGTCAGACGC ((((...)))) | 52.3 | -22.7
28 | GTGTGTGGAAACGCATAC ((.((.(....).)).)) | 36 | -22.9
29 | GATCAAATGCTTGATC ((((((....)))))) | 41.5 | -29.6
30 | GATCTAGGGTAGATC ((((((...)))))) | 36.7 | -22.7
31 | GATCCTTAGAGGATC ((((((...)))))) | 50 | -28.3
32 | GCACTTGGAAACAAGTAC (.(((((....))))).) | 37.9 | -19.3
33 | GATCGGCCACCCGATC ((((((....)))))) | 54.9 | -39.9
34 | GACAGTGGAAACGCTGTC (((((.(....).))))) | 52.1 | -40.9
35 | GATCGTATCACGATC ((((((...)))))) | 58.4 | -37.6
36 | GCGTCATTACGC ((((....)))) | 55 | -22.9
37 | GCCTCGCGAAAGCGCCGC ((..(((....)))..)) | 36.1 | -14.3
38 | GGCCCCGAAAGGGTCGCC ((((((....)))..))) | 55.5 | -16.1
39 | GCCCCTGGAAACGGGGGC (((((.(....).))))) | 66.6 | -33.7
40 | GCCCGGGGAAACTCGGGC (((((.(....).))))) | 67.2 | -37.5
41 | GCTAGTCGAAAGACAAGC (((.(((....))).))) | 51.8 | -34.7
42 | GGAGATGGAAACATCCCC ((.((((....)))).)) | 41.3 | -26.6
43 | GCCAACGCGAAAGCGGGC (((..(((....)))))) | 63.4 | -16.4
44 | GATCTGCGTGCAGATC ((((((....)))))) | 66.7 | -34.5
45 | GCGTCACTACGC ((((....)))) | 52.8 | -25.3
46 | GCTTTGGGAAACTGAAGC ((((..(....)..)))) | 35.2 | -31.6

Row | Sequence | Tm [1] [°C] | folding enthalpy [2] [kcal/mol]
47 | GTTTTGAAAAAAAC (((((....))))) | 37.6 | -12
48 | GATCGACACTCGATC ((((((...)))))) | 49.9 | -30.9
49 | GGTTACGAAAGTACCACC ((((((....)))..))) | 36.6 | -14.4
50 | GCCTGGCGAAAGCGATGC ((.(.((....)).).)) | 37 | -6.61
51 | GGCGGCGAAAGCCTTGCC ((((((....)))..))) | 55.1 | -19.2
52 | GATCATATATATGATC ((((((....)))))) | 48.8 | -42
53 | GATCCACCGATGGATC ((((((....)))))) | 49.2 | -36.7
54 | GTTGGCGAAAGCCAAAC ((((((....))).))) | 56.2 | -11.6
55 | GACGTCGGAAACAACGTC (((((.(....).))))) | 45.2 | -30.5
56 | GGGCTCCGAAAGGACCC (((.(((....)))))) | 57.4 | -30.1
57 | GCTATCGAAAGATAAAGC ((((((....)))..))) | 33.6 | -23.9
58 | GATCATCAGCATGATC ((((((....)))))) | 45 | -22.3
59 | GCAGTTGGAAACAGTTGC (((..((....))..))) | 29.7 | -13.8
60 | GATCAGGTGACTGATC ((((((....)))))) | 54.9 | -46.4
61 | GTCGGGGGAAACCCCAAC ((.((((....)))).)) | 38.5 | -16.1
62 | GGGCGGGCGAAAGCCCCC (((..(((....)))))) | 51.2 | -11.5
63 | CGGCACGGAAACGTTCCG (((.(((....))).))) | 47.9 | -24.5
64 | CTTCTGAAAAGAAG (((((....))))) | 43.3 | -14.7
65 | GAGGCGACGAAAGTCCTC (((..(((....)))))) | 38.1 | -12.6
66 | GAGATGCGAAAGCAGCTC (((.(((....))).))) | 69.1 | -34.6
67 | CGTTCGGAAACGACAACG ((((((....)))..))) | 34.4 | -15.2
68 | GCTTGCGAAAGCAAGAGC ((((((....)))..))) | 56.3 | -12.3
69 | GCAAGGCGAAAGCTTAGC ((.(.((....)).).)) | 38.8 | -13.6
